Test results published in ChEMBL document CHEMBL1932986, “Synthesis and in vitro antimycobacterial activity of compounds derived from (R)- and (S)-2-amino-1-butanol - The crucial role of the configuration” (Eur J Med Chem, 2012).
≈ marks a conversion by molar mass, not a printed value. Calls of active or inactive are those of the source. The calls are words filed in the database; no cut-off is given here.

How the values were obtained:
[1] = Solubility of the compound in deionized water; type: physicochemical
Bacillus mycoides = assay: Antibacterial activity against Bacillus mycoides DSMZ 274 at 50 mg/ml after 24 hrs by agar diffusion test; type: functional
In short: (§1)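 Agar diffusion: wells in agar filled with […] DMSO solution of compound at various concentrations; diameter of clear zone around application point measured. Bacteria grown 24 h at 37 °C on nutrient agar. Compounds first screened at 50 mg/ml; those active then tested at lower concentrations. Bracketed value = lowest concentration (mg/ml) giving zone >11 mm, reported only if activity retained at ≤1.25 mg/ml.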

Micrococcus luteus [2] = assay: Antibacterial activity against Micrococcus luteus ATCC 9631 at 50 mg/ml after 24 hrs by agar diffusion test; type: functional; in short: as §1
[3] = system: Mycobacterium tuberculosis; assay: Antimycobacterial activity against Mycobacterium tuberculosis H37Rv after 45 days; type: functional
In short: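 Canetti proportion method. Compound in DMSO is added to Löwenstein–Jensen egg medium before coagulation (30 min, 85 °C), tested at three levels plus a lower one where needed. Tubes are inoculated with H37Rv at 10⁵ cells/ml and incubated 45 days at 37 °C. Colony counts versus drug-free control give percentage inhibition.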

Candida tropicalis = assay: Antifungal activity against Candida tropicalis ATCC 20336 at 50 mg/ml after 72 hrs by agar diffusion test; type: functional
In short: (§2)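 Agar diffusion: yeasts grown on yeast peptone dextrose agar and fungi on potato dextrose agar. Wells are filled with […] of compound solution in DMSO at various concentrations, and the clear-zone diameter is measured. Bracketed values give the lowest concentration (mg/ml) that produces a zone >11 mm. A first screen is run at 50 mg/ml.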

HEK-293T = assay: Cytotoxicity against human HEK293T cells after 72 hrs by MTT assay; type: cell-based
In short: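 293T cells in RPMI-1640 with 10% heat-inactivated FCS and 2 mM L-glutamine, 37 °C, 5% CO2. Cells seeded at 3.5 × 10⁵ cells/ml, grown 24 h, then exposed 72 h to DMSO-diluted compounds (final solvent ≤0.5%), ≥8 wells per concentration. MTT added 4 h, formazan dissolved in 5% HCOOH/2-propanol, absorbance read at 580 nm. IC50 obtained by sigmoidal nonlinear regression against untreated control.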

Micrococcus luteus [4] = assay: Antibacterial activity against Sarcina lutea ATCC 9341 at 50 mg/ml after 24 hrs by agar diffusion test; type: functional
In short: (§3)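 Agar diffusion: bacteria grown 24 h at 37 °C on nutrient agar. Wells in the agar are filled with […] of compound solution in DMSO at various concentrations. The diameter of the clear zone around the application point is measured. Bracketed values give the lowest concentration (mg/ml) that produces a zone >11 mm. A first screen is run at 50 mg/ml.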

[5] = system: Mycobacterium tuberculosis; assay: Ratio of ethambutol dihydrochloride MIC to compound MIC for Mycobacterium tuberculosis H37Rv; type: functional
Bacillus = assay: Antibacterial activity against Bacillus idosus B 241 at 50 mg/ml after 24 hrs by agar diffusion test; type: functional; in short: as §1
Acinetobacter johnsonii = assay: Antibacterial activity against Acinetobacter johnsonii ATCC 17909 at 50 mg/ml after 24 hrs by agar diffusion test; type: functional; in short: as §1
Escherichia coli = assay: Antibacterial activity against Escherichia coli ATCC 8739 at 50 mg/ml after 24 hrs by agar diffusion test; type: functional; in short: as §1
Saccharomyces cerevisiae = assay: Antifungal activity against Saccharomyces cerevisiae ATCC 9763 at 50 mg/ml after 72 hrs by agar diffusion test; type: functional; in short: as §2
Bacillus subtilis = assay: Antibacterial activity against Bacillus subtilis ATCC 6633 at 50 mg/ml after 24 hrs by agar diffusion test; type: functional; details: for zone of inhibition at 50000 µg/mL: ATCC 6633, 24 h, read-out: DIZ; in short: as §1
Bacillus cereus = assay: Antibacterial activity against Bacillus cereus ATCC 11778 at 50 mg/ml after 24 hrs by agar diffusion test; type: functional; in short: as §1
Penicillium chrysogenum = assay: Antifungal activity against Penicillium chrysogenum CECT 2802 at 50 mg/ml after 72 hrs by agar diffusion test; type: functional; in short: as §2
Staphylococcus aureus = assay: Antibacterial activity against Staphylococcus aureus NRRL B 313 at 50 mg/ml after 24 hrs by agar diffusion test; type: functional; in short: as §3
[6] = Selectivity index, ratio of IC50 for human HEK293T cells to MIC for Mycobacterium tuberculosis H37Rv; type: functional, HEK-293T
Priestia megaterium = assay: Antibacterial activity against Bacillus megaterium NRRL 1353895 at 50 mg/ml after 24 hrs by agar diffusion test; type: functional; in short: as §1

Structure (SMILES) | solubility [1] [µg/mL] | diameter of the inhibition zone (DIZ) (Bacillus mycoides) | diameter of the inhibition zone (DIZ) (Micrococcus luteus [2]) | MIC [3] [µM] | diameter of the inhibition zone (DIZ) (Candida tropicalis) | IC50 (HEK-293T) [µM] | diameter of the inhibition zone (DIZ) (Micrococcus luteus [4]) | Ratio [5] | diameter of the inhibition zone (DIZ) (Bacillus) | diameter of the inhibition zone (DIZ) (Acinetobacter johnsonii) | diameter of the inhibition zone (DIZ) (Escherichia coli) | diameter of the inhibition zone (DIZ) (Saccharomyces cerevisiae) | diameter of the inhibition zone (DIZ) (Bacillus subtilis) | diameter of the inhibition zone (DIZ) (Bacillus cereus) | diameter of the inhibition zone (DIZ) (Penicillium chrysogenum) | diameter of the inhibition zone (DIZ) (Staphylococcus aureus) | Selectivity Index [6] | diameter of the inhibition zone (DIZ) (Priestia megaterium) | zone of inhibition at 50000 µg/mL (Bacillus subtilis) [mm] | other results
CC[C@H](CO)N1Cc2ccccc2C1=O | 1000 (≈ 4.87 mM) | inactive | inactive | 0.97 (≈ 0.199 µg/mL) | inactive | 89 | inactive | 5 | inactive | inactive | inactive | inactive | inactive | inactive | inactive | inactive | 91.8 | inactive |  | 
CCNC(=O)N[C@H](CC)CO | 215000 (≈ 1340 mM) | inactive | inactive | 1.25 (≈ 0.2 µg/mL) | inactive | 114 | inactive | 5 | inactive | inactive | inactive | inactive | inactive | inactive | inactive | inactive | 91.2 | inactive |  | 
CC[C@H](COC(C)=O)NC(c1ccccc1)(c1ccccc1)c1ccccc1 | < 1000 | inactive | inactive | 13.4 (≈ 5 µg/mL) | inactive | 114 | inactive |  | inactive | inactive | inactive | inactive |  | inactive | inactive | inactive | 8.5 | inactive | 13 | 
CC[C@H](CO)NP(=O)(c1ccccc1)c1ccccc1 | < 1000 |  |  | 0.69 (≈ 0.2 µg/mL) |  | 155 |  | 5 |  |  | inactive |  |  |  |  |  | 224.6 |  | 18 | zone of inhibition at 50000 µg/mL (Bacillus mycoides; DSMZ 274, 24 h, read-out: DIZ): 15 mm; zone of inhibition at 50000 µg/mL (Micrococcus luteus [2]; ATCC 9631, 24 h, read-out: DIZ): 15 mm; zone of inhibition at 50000 µg/mL (Candida tropicalis; ATCC 20336, 72 h, read-out: DIZ): 22 mm; zone of inhibition at 50000 µg/mL (Micrococcus luteus [4]; ATCC 9341, 24 h, read-out: DIZ): 18 mm; zone of inhibition at 50000 µg/mL (Bacillus; B 241, 24 h, read-out: DIZ): 15 mm; zone of inhibition at 50000 µg/mL (Acinetobacter johnsonii; ATCC 17909, 24 h, read-out: DIZ): 17 mm; zone of inhibition at 50000 µg/mL (Saccharomyces cerevisiae; ATCC 9763, 72 h, read-out: DIZ): 16 mm; zone of inhibition at 50000 µg/mL (Bacillus cereus; ATCC 11778, 24 h, read-out: DIZ): 15 mm; zone of inhibition at 50000 µg/mL (Staphylococcus aureus; NRRL B 313, 24 h, read-out: DIZ): 18 mm; zone of inhibition at 50000 µg/mL (Priestia megaterium; NRRL 1353895, 24 h, read-out: DIZ): 16 mm
CC[C@H](CO)NC(=O)c1ccc(N(C)C)cc1 | 1500 (≈ 6.35 mM) | inactive | inactive | 8.46 (≈ 2 µg/mL) | inactive | 173 | inactive |  | inactive | inactive | inactive | inactive | inactive | inactive | inactive | inactive | 20.5 | inactive |  | 
